Source: PMC3667555 (Bioconjugate chemistry, 2013)

Tested on: U87MG human glioma xenografts
Experiment: Biodistribution in athymic nude mice bearing U87MG glioma xenografts
Format: in vivo
Conditions: 1 h p.i.
Outline: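 Female athymic nu/nu mice (4–5 weeks at purchase) received 5 × 10^6 U87MG cells in the shoulder flank and were used 4 weeks later (tumor 0.1–0.5 g, mice 20–25 g). Each got ~0.1 MBq HPLC-purified 99mTc radiotracer in saline by tail vein. Killed by pentobarbital overdose at 60 min p.i.; blood by heart puncture; organs washed, weighed, γ-counted; %ID/g; n = 4–6.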

[1] = tail-vein injection, without RGD2

Substance: [^99mTc(HYNIC-3P-RGD2)(tricine)(TPPTS)] [Compound 5]
- Tumor/Blood: 15.36 ± 1.01
- Tumor/Liver: 2.55 ± 0.36
- Tumor/Lung: 1.71 ± 0.05
- Tumor/Muscle: 6.58 ± 1.58
- Blood uptake (tail-vein injection): 0.47 ± 0.06 %ID/g
- Brain uptake (tail-vein injection): 0.17 ± 0.03 %ID/g
- Eyes uptake (tail-vein injection): 1.40 ± 0.13 %ID/g
- Heart uptake (tail-vein injection): 1.67 ± 0.15 %ID/g
- Kidneys uptake (tail-vein injection): 12.28 ± 1.09 %ID/g
- Liver uptake (tail-vein injection): 2.92 ± 0.77 %ID/g
- Lungs uptake (tail-vein injection): 4.25 ± 0.63 %ID/g
- Muscle uptake (tail-vein injection): 1.12 ± 0.15 %ID/g
- Spleen uptake (tail-vein injection): 3.11 ± 0.18 %ID/g
- Intestine uptake [1]: 9.45 ± 1.31 %ID/g
- Tumor uptake [1]: 7.24 ± 0.95 %ID/g
